Assay results from different studies.
Compare with care: the assays were run in different laboratories.
Target: Insulin receptor (INSR, Homo sapiens, UniProt P06213)

CC(C)(C)c1cc(C=C(C#N)C#N)cc(Br)c1O  remaining activity (enzyme activity; inhibitor; 0.5 µM): 105%
Cn1cncc1[C@@](O)(COc1ccc(C#N)cc1-c1ccc(OC(F)(F)F)cc1)c1ccc(C#N)cc1  remaining binding (cell-free assay; competition with immobilised ligand; 1 µM): 84%
O=C(Nc1cccnn1)N1CCN([C@@H]2CCOc3cc(C(F)(F)F)ccc32)CC1  inhibition (enzyme activity; inhibitor; 20 µM): 14%
C[C@H](C(=O)N[C@H]1COc2ccccc2[C@@H]1S(C)(=O)=O)c1ccc(F)cc1  inhibition (enzyme activity; inhibitor; 10 µM): -14%
Cn1cc(-c2cccc(N3CCc4c(sc5c4CC(C)(C)C5)C3=O)c2CO)cc(Nc2ccncn2)c1=O  inhibition (enzyme activity; inhibitor; 1 µM): 6%
C#Cc1n[nH]c2c(-c3cn([C@@H](C)c4ccccn4)c(=O)[nH]c3=O)cc(F)cc12  inhibition (enzyme activity; inhibitor; 0.1 µM): 9%
COc1ncccc1-c1cnn2ccc(N3CCN(C(=O)OC(C)C)CC3)nc12  remaining binding (binding; competition with immobilised ligand; 1 µM): 95%
Nc1ncc(-c2nc(N3CCOCC3)nc(N3CCOCC3)n2)c(C(F)F)n1  remaining binding (cell-free assay; competition with immobilised ligand; 10 µM): 50%
O=c1[nH]c2ccccc2n1C1CCN(Cc2ccc(-c3[nH]c4cc5ncnc5cc4nc3-c3ccccc3)cc2)CC1  remaining signal (cell-free assay; 0.5 µM): 102%
C#Cc1n[nH]c2c(-c3cn([C@@H](C)c4ccccc4)c(=O)[nH]c3=O)cc(F)cc12  inhibition (enzyme activity; inhibitor; 0.1 µM): 7.7%
Cc1nn(C)cc1-c1nc2c(N3CCN(Cc4ccc(Cl)cc4)CC3)c(Cl)cnc2[nH]1  remaining binding (binding; competition with immobilised ligand; 1 µM): 100%
N#CC1(c2ccccn2)CCN(Cc2cc(C(=O)O)c(=O)n3ccccc23)CC1  remaining binding (cell-free assay; competition with immobilised ligand; 1 µM): 74%
Cc1ncc(C)n2nc(/C=C/c3nc(N4CCCC4)cc(N4CCOCC4)n3)nc12  inhibition (enzyme activity; inhibitor; 10 µM): 37%
c1ccc(C(NCCNC(c2ccccc2)c2ccccc2)c2ccccc2)cc1  inhibition (enzyme activity; inhibitor; 10 µM): -6%
Cn1cc(-c2cc(F)cc(N3CCn4c(cc5c4CCCC5)C3=O)c2CO)cc(Nc2ccc(N3CCN(C4COC4)CC3)cn2)c1=O  inhibition (enzyme activity; inhibitor; 0.1 µM): 8%
